Laboratory results: ChEMBL document CHEMBL3244344, “Nucleoside conjugates as potential antitumor agents. 2. Synthesis and biological activity of 1-(beta-D-arabinofuranosyl)cytosine conjugates of prednisolone and prednisone” (J Med Chem, 1979)

Assays:
[1] = system: L1210; test: Antitumor activity against mouse L1210 cells allografted in C3D2F1/J mouse assessed as increase in life span at 27 mg/kg, ip qd administered for 5 days relative to control; type: functional; details: 120 h, route intraperitoneal
[2] = system: L1210; test: Cytotoxicity against mouse L1210 cells assessed as growth inhibition measured at 72 hrs by trypan blue exclusion assay; type: functional; details: L1210, 72 h, read-out: ED50 (the source's name)
Summary of the method: (§1)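 L1210 mouse lymphoid leukemia cells seeded at 2–3 × 10⁵ cells/mL in RPMI 1640 + 10% fetal calf serum with compound (from Me2SO stock, final Me2SO 0.5%, compound 100 μM or lower). Viable cells counted by 0.05% Trypan blue exclusion in a hemocytometer at 24, 48, 72 h. Treated/untreated density ratio. ED50 at 72 h interpolated from response curves of three separate experiments.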

[3] = system: L1210; test: Antitumor activity against mouse L1210 cells allografted in C3D2F1/J mouse assessed as median survival time at 27 mg/kg, ip qd administered for 5 days (reference value: 10 days); type: functional; details: route intraperitoneal
[4] = system: Mus musculus; test: Toxicity in C3D2F1/J mouse allografted with mouse L1210 cells assessed as body weight change at 27 mg/kg, ip qd administered for 5 days measured on day 8 (reference value: 1.81 +/- 0.79 g); type: organism-based; design: dose 27 mg/kg, route intraperitoneal; details: in vivo, 120 h
[5] = system: L1210; test: Cytotoxicity against mouse L1210 cells assessed as growth inhibition measured at 72 hrs in presence of 5 uM prednisolone by trypan blue exclusion assay; type: functional; details: L1210, 72 h, read-out: ED50 (the source's name); summary of the method: as §1
[6] = system: L1210; test: Cytotoxicity against mouse L1210 cells assessed as growth inhibition measured at 72 hrs in presence of 100 uM prednisolone by trypan blue exclusion assay; type: functional; details: L1210, 72 h, read-out: ED50 (the source's name); summary of the method: as §1
[7] = system: Mus musculus; test: Toxicity in C3D2F1/J mouse allografted with mouse L1210 cells assessed as body weight change at 50 mg/kg, ip qd administered for 5 days measured on day 8 (reference value: 1.81 +/- 0.79 g); type: organism-based; design: dose 50 mg/kg, route intraperitoneal; details: in vivo, 120 h
[8] = system: L1210; test: Antitumor activity against mouse L1210 cells allografted in C3D2F1/J mouse assessed as median survival time at 50 mg/kg, ip qd administered for 5 days (reference value: 9 days); type: functional; details: route intraperitoneal
[9] = system: L1210; test: Antitumor activity against mouse L1210 cells allografted in C3D2F1/J mouse assessed as median survival time at 24.2 mg/kg, ip qd administered for 5 days (reference value: 10 days); type: functional; details: route intraperitoneal
[10] = system: L1210; test: Antitumor activity against mouse L1210 cells allografted in C3D2F1/J mouse assessed as increase in life span at 24.2 mg/kg, ip qd administered for 5 days relative to control; type: functional; details: 120 h, route intraperitoneal
[11] = system: Mus musculus; test: Toxicity in C3D2F1/J mouse allografted with mouse L1210 cells assessed as body weight change at 24.2 mg/kg, ip qd administered for 5 days measured on day 8 (reference value: 1.81 +/- 0.79 g); type: organism-based; design: dose 24.2 mg/kg, route intraperitoneal; details: in vivo, 120 h
[12] = system: L1210; test: Antitumor activity against mouse L1210 cells allografted in C3D2F1/J mouse assessed as increase in life span at 50 mg/kg, ip qd administered for 5 days relative to control; type: functional; details: 120 h, route intraperitoneal
[13] = system: L1210; test: Antitumor activity against mouse L1210 cells allografted in C3D2F1/J mouse assessed as increase in life span at 25 mg/kg, ip qd administered for 5 days relative to control; type: functional; details: 120 h, route intraperitoneal
[14] = system: L1210; test: Antitumor activity against mouse L1210 cells allografted in C3D2F1/J mouse assessed as increase in life span at 18.2 mg/kg, ip qd administered for 5 days relative to control; type: functional; details: 120 h, route intraperitoneal
[15] = system: Mus musculus; test: Toxicity in C3D2F1/J mouse allografted with mouse L1210 cells assessed as body weight change at 18.3 mg/kg, ip qd administered for 5 days measured on day 8 co-administered with 27 mg/kg prednisone (reference value: 1.81 +/- 0.79 g); type: organism-based; details: in vivo, 120 h
[16] = system: Mus musculus; test: Toxicity in C3D2F1/J mouse allografted with mouse L1210 cells assessed as body weight change at 18.2 mg/kg, ip qd administered for 5 days measured on day 8 co-administered with 27 mg/kg prednisolone (reference value: 1.81 +/- 0.79 g); type: organism-based; details: in vivo, 120 h
[17] = system: Mus musculus; test: Toxicity in C3D2F1/J mouse allografted with mouse L1210 cells assessed as body weight change at 25 mg/kg, ip qd administered for 5 days measured on day 8 (reference value: 1.81 +/- 0.79 g); type: organism-based; design: dose 25 mg/kg, route intraperitoneal; details: in vivo, 120 h
[18] = system: L1210; test: Antitumor activity against mouse L1210 cells allografted in C3D2F1/J mouse assessed as median survival time at 18.3 mg/kg, ip qd administered for 5 days co-administered with 27 mg/kg prednisone (reference value: 9 days); type: functional
[19] = system: Mus musculus; test: Toxicity in C3D2F1/J mouse allografted with mouse L1210 cells assessed as body weight change at 18.2 mg/kg, ip qd administered for 5 days measured on day 8 (reference value: 1.81 +/- 0.79 g); type: organism-based; design: dose 18.2 mg/kg, route intraperitoneal; details: in vivo, 120 h
[20] = system: L1210; test: Antitumor activity against mouse L1210 cells allografted in C3D2F1/J mouse assessed as median survival time at 18.2 mg/kg, ip qd administered for 5 days co-administered with 27 mg/kg prednisolone (reference value: 9 days); type: functional
[21] = system: L1210; test: Antitumor activity against mouse L1210 cells allografted in C3D2F1/J mouse assessed as median survival time at 25 mg/kg, ip qd administered for 5 days (reference value: 8 days); type: functional; details: route intraperitoneal
[22] = system: L1210; test: Antitumor activity against mouse L1210 cells allografted in C3D2F1/J mouse assessed as median survival time at 18.2 mg/kg, ip qd administered for 5 days (reference value: 10 days); type: functional; details: route intraperitoneal
[23] = system: L1210; test: Antitumor activity against mouse L1210 cells allografted in C3D2F1/J mouse assessed as increase in life span at 18.2 mg/kg, ip qd administered for 5 days co-administered with 27 mg/kg prednisolone relative to control; type: functional
[24] = system: L1210; test: Antitumor activity against mouse L1210 cells allografted in C3D2F1/J mouse assessed as increase in life span at 18.3 mg/kg, ip qd administered for 5 days co-administered with 27 mg/kg prednisone relative to control; type: functional

C[C@]12C=CC(=O)C=C1CC[C@@H]1[C@@H]2C(=O)C[C@@]2(C)[C@H]1CC[C@]2(O)C(=O)CO [PREDNISONE] showed an ILS at 27 mg/kg [1] of -5%, an EC50 [2] greater than 100000 nM and an MST [3] of 9.5 days. The Activity [4] was -1.01 g.

Nc1ccn([C@@H]2O[C@H](COP(=O)(O)O)[C@@H](O)[C@@H]2O)c(=O)n1 [CYTARABINE 5'-PHOSPHATE] showed an EC50 [5] of 10 nM, an EC50 [2] of 50 nM and an EC50 [6] of 5 nM. It also gave an Activity [7] of -4.32 g, an MST [8] of 9 days and an MST [9] of 16.5 days. The ILS at 24.2 mg/kg [10] was 65%, the Activity [11] was -3.52 g and the ILS at 50 mg/kg [12] was 0%.

For Nc1ccn([C@@H]2O[C@H](CO)[C@@H](O)[C@@H]2O)c(=O)n1 [CYTARABINE], the ILS at 25 mg/kg [13] was 18.8%, the ILS at 18.2 mg/kg [14] was 45% and the Activity [15] was -1.25 g. For the same compound, the EC50 [2] was 100 nM, the Activity [16] was -2.46 g and the Activity [17] was -3.8 g. The Activity [7] was -4.2 g, the MST [8] was 10 days and the MST [18] was 13 days. For the same compound, the Activity [19] was -3.64 g, the MST [20] was 14 days and the MST [21] was 9.5 days. It also gave an MST [22] of 14.5 days, an ILS [23] of 40% and an ILS [24] of 44%. For the same compound, the ILS at 50 mg/kg [12] was 11.1%.
